Reference: article PMC11967334 (RSC Advances, 2025)

Key:
[1] = biological target: MMP-2 (Homo sapiens, UniProt P08253); test: In vitro MMP-2 inhibition, colorimetric kit; format: biochemical; conditions: read-out: MMP-2 IC50
[2] = biological target: MMP-9 (Homo sapiens, UniProt P14780); test: In vitro MMP-9 inhibition, colorimetric kit; format: biochemical
[3] = tested on: MCF-7 cells; test: MTT cytotoxicity on breast cancer cells; format: cell-based, human
Method in brief: (§1)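 Test compounds (free s-triazine dendrimers and their quercetin, lactobionic acid and PEG conjugates) were screened by MTT assay against MCF-7 breast and HepG-2 hepatocellular carcinoma cells. IC50 values are reported in μM as mean ± SEM of three measurements. Differences were tested by one-way ANOVA with Tukey's test, with p < 0.05 taken as significant. SI was tabulated against Wi-38 values.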

[4] = tested on: HepG-2 cells; test: MTT cytotoxicity on hepatocellular carcinoma cells; format: cell-based, human
Method in brief: as §1

[5] = tested on: VEGF; test: VEGF gene expression by quantitative real-time PCR; format: cell-based, human; conditions: HepG-2, compared to untreated cells, mean ± SEM
[6] = tested on: MCF-7 cells; test: Flow cytometric annexin V/PI analysis of apoptosis; format: cell-based, human; conditions: MCF-7, 72 h, mean ± SEM
[7] = tested on: HepG-2 cells; test: Flow cytometric annexin V/PI analysis of apoptosis; format: cell-based, human; conditions: HepG-2, 72 h, mean ± SEM
[8] = tested on: VEGF; test: VEGF gene expression by quantitative real-time PCR; format: cell-based, human; conditions: MCF-7, compared to untreated cells, mean ± SEM
[9] = tested on: Wi-38 cells; test: MTT cytotoxicity on normal human fibroblasts; format: cell-based
Method in brief: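 Normal human lung fibroblasts (Wi-38) were exposed to free s-triazine dendrimers and their conjugates, and viability was read by MTT assay. Safety was expressed as EC100 in μM, the concentration giving 100% growth of normal cells, as mean ± SEM of three measurements. Groups were compared by one-way ANOVA with Tukey's test at p < 0.05.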

[10] = selectivity index versus normal Wi-38 cells

Chain of MMP-9 (P14780 94-707): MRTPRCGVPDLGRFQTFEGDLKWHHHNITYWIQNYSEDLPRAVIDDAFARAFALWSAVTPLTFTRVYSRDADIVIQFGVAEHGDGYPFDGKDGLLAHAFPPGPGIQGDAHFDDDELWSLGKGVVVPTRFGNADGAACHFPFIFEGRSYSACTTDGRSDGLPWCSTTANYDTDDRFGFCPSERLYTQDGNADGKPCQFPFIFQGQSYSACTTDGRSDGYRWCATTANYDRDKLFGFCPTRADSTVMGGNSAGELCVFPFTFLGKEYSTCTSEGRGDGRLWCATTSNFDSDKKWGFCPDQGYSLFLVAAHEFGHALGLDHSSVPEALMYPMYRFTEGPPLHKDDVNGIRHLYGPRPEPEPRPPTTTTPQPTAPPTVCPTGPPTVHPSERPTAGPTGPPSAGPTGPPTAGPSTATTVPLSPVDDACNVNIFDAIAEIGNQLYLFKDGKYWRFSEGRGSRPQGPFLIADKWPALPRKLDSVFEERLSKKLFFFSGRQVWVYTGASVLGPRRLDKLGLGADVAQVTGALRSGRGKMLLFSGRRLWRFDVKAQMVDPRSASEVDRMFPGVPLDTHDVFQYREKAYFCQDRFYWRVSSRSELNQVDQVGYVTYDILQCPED
Chain of MMP-2 (P08253 110-446 limits assumed): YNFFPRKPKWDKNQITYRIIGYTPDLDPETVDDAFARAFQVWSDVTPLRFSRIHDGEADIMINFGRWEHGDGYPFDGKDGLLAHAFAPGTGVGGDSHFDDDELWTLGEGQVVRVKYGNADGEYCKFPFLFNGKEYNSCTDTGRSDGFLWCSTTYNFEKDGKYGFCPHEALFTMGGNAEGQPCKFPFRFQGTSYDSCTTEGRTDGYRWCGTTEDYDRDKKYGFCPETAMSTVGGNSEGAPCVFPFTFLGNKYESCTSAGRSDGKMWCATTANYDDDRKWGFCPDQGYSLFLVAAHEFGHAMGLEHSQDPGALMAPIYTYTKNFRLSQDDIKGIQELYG

COc1ccc(S(=O)(=O)N(CC(=O)NO)CC(C)C)cc1 [NNGH, N-isobutyl-N-(4-methoxyphenylsulfonyl)glycyl hydroxamic acid]
IC50 [1]: 0.299 µM | MMP-2/MMP-9 selectivity ([2]; SI = IC50 (MMP-2)/IC50 (MMP-9), text: folds): 1.08 | IC50 ([2]; read-out: MMP-9 IC50): 0.277 µM

O=c1c(O)c(-c2ccc(O)c(O)c2)oc2cc(O)cc(O)c12 [Qur, quercetin]
IC50 ([3]; Homo sapiens, MCF7, 72 h, read-out: MCF-7 IC50): 35.3 ± 0.475 µM | MCF-7 SI [3, 10]: 8.339 | selectivity index (SI) ([3]; stated for MCF-7 and HepG-2 together, versus Wi-38): ~8.5 | IC50 ([4]; Homo sapiens, HepG2, 72 h, read-out: HepG-2 IC50): 34.32 ± 0.128 µM | HepG-2 SI [4, 10]: 8.573 | VEGF relative fold change [5]: 0.708 ± 0.012 | Total % of the apoptotic population [6]: 47.00 ± 1.83 % | Total % of the apoptotic population [7]: 24.20 ± 0.895 % | VEGF relative fold change [8]: 0.683 ± 0.029 | IC50 ([9]; Homo sapiens, WI-38, read-out: Wi-38 IC50): 294 ± 12.6 µM | EC100 ([9]; effective safe concentration at 100% cell viability, Wi-38, 72 h, mean ± SEM): 70.57 ± 0.950 µM
